Source: ChEMBL document CHEMBL5625229 (Eur J Med Chem, 2023)

Tests used:
[1] = biological target: Multidrug resistance-associated protein 1 (Homo sapiens, UniProt P33527); experiment: Inhibition of MRP1 (unknown origin) overexpressed in MDCK cells using Calcein-AM as substrate preincubated for 30 mins followed by substrate addition measured after 30 mins by fluorescence based assay; format: cell-based
How it was run: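 MDCK-MRP1 cells, 30 000/well, grown overnight, then treated with compound (final 0.01 nM–100 µM, lower for very potent ones) in medium for 30 min at 37 °C. Calcein-AM added at 2.5 µM final for 30 min, then three ice-cold PBS washes. Fluorescence read at 485/535 nm against untreated cells. EC50 from fluorescence increase versus log dose, mean ± SEM of three experiments in duplicate.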

[2] = biological target: ATP-dependent translocase ABCB1 (Homo sapiens, UniProt P08183); experiment: Inhibition of MDR1 (unknown origin) overexpressed in MDCK cells using Calcein-AM as substrate preincubated for 30 mins followed by substrate addition measured after 30 mins by fluorescence based assay; format: cell-based
ATP-dependent translocase ABCB1, sequence (P08183 whole entry): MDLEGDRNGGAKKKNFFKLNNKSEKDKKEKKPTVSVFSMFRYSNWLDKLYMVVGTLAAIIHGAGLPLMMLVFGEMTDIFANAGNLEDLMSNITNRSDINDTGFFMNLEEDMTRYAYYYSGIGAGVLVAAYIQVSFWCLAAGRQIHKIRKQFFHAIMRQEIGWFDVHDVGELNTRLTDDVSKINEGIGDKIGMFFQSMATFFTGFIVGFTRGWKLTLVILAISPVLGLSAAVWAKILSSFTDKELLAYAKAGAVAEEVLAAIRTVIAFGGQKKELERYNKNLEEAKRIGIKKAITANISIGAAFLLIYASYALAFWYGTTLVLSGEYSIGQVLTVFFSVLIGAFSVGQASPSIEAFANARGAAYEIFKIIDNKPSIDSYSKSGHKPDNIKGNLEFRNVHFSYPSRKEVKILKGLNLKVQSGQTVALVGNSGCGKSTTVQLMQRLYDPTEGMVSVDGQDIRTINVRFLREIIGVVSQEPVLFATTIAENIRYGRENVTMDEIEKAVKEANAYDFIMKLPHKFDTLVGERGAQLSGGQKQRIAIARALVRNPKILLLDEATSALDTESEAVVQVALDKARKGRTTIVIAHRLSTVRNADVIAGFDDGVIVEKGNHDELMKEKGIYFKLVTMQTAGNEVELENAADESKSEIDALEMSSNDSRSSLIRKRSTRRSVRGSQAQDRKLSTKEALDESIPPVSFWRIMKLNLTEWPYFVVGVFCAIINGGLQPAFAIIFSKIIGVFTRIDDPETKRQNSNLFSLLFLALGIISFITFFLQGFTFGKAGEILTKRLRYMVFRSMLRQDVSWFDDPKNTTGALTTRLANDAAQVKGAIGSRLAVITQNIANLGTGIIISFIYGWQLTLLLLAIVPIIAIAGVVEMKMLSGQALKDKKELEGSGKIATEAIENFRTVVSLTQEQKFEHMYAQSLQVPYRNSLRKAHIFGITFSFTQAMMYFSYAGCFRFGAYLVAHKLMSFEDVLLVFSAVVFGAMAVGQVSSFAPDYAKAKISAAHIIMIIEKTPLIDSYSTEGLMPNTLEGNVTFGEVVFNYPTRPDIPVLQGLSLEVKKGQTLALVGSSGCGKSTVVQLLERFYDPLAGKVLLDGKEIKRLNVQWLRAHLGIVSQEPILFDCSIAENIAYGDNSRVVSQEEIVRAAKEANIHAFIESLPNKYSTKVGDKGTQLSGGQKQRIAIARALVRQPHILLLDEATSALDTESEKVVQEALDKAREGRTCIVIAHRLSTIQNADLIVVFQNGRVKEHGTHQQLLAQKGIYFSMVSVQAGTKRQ

[3] = biological target: T1, Broad substrate specificity ATP-binding cassette transporter ABCG2 (Homo sapiens, UniProt Q9UNQ0); experiment: Inhibition of BCRP (unknown origin) overexpressed in MDCK cells using Hoechst 33342 as substrate preincubated for 30 mins followed by substrate addition measured after 30 mins by fluorescence based assay; format: cell-based
T1 sequence (Q9UNQ0 whole entry): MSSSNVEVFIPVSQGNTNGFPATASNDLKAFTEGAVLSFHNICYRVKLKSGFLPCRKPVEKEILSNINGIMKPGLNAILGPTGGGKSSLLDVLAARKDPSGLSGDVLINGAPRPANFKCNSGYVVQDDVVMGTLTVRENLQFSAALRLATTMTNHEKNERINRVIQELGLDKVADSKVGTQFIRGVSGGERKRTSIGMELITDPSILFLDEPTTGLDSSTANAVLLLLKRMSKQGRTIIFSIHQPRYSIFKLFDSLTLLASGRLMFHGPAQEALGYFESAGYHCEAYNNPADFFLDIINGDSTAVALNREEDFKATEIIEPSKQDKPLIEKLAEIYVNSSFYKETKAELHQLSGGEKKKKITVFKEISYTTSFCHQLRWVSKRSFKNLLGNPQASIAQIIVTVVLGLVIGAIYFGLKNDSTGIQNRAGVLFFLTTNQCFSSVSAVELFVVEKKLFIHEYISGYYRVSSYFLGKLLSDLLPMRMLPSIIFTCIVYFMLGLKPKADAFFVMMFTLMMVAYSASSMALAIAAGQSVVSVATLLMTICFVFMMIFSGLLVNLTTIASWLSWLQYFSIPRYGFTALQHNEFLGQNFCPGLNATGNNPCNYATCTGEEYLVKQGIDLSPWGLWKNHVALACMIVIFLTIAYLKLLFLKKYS

[4] = Efflux ratio of apparent permeability across basal to apical membrane over apical to basal membrane in human Caco-2 cells at 100 uM incubated fro 120 mins by spectroscopy; format: ADME, cell-based
How it was run: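 Caco-2 grown 21 days on Transwell filters, with TEER checked daily (above 1000 Ω taken as optimal). Washed in HBSS and equilibrated 30 min at 37 °C, then compound at 100 µM added to the donor side (apical or basolateral), with fresh HBSS on the receiver side, for 120 min at 37 °C. Acceptor concentration by UV spectroscopy gives Papp (nm/s). Ratio = Papp BA/AB, three experiments in duplicate.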

[5] = Potentiation of DOX-induced cytotoxicity against doxorubicin-resistant human HT-29 cells assessed as reduction in cell viability at 10 uM incubated for 48 hrs relative to control; format: functional, doxorubicin-resistant human HT-29 cell
How it was run: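 HT29/DX cells (10 000/well) were given compound at 1 or 10 µM together with 5 µM doxorubicin 24 h after seeding. After 48 h, viability by MTT (0.5 mg/mL, 3–4 h, 37 °C), read at 570/630 nm against untreated cells. Three independent experiments, technical duplicates; one-way ANOVA.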

[6] = Antiproliferative activity against doxorubicin-resistant human HT-29 cells at 1 to 10 uM incubated for 48 hrs relative to control; format: functional, doxorubicin-resistant human HT-29 cell; conditions: dose 1-10 µM
How it was run: (§1)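 Compound alone (1 μM and 10 μM), 48 h, on HT29 or on HT29/DX (the latter kept in 100 nM doxorubicin to hold resistance). Cells seeded 10 000/well, compound added after 24 h. Viability by MTT (0.5 mg/mL, 3–4 h), formazan in DMSO/EtOH 1:1, absorbance 570/630 nm. Three independent experiments in duplicate.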

HT-29 = experiment: Antiproliferative activity against human HT-29 cells at 1 to 10 uM incubated for 48 hrs relative to control; format: functional; conditions: dose 1-10 µM; how it was run: as §1

Multidrug resistance-associated protein 1, sequence (P33527 whole entry): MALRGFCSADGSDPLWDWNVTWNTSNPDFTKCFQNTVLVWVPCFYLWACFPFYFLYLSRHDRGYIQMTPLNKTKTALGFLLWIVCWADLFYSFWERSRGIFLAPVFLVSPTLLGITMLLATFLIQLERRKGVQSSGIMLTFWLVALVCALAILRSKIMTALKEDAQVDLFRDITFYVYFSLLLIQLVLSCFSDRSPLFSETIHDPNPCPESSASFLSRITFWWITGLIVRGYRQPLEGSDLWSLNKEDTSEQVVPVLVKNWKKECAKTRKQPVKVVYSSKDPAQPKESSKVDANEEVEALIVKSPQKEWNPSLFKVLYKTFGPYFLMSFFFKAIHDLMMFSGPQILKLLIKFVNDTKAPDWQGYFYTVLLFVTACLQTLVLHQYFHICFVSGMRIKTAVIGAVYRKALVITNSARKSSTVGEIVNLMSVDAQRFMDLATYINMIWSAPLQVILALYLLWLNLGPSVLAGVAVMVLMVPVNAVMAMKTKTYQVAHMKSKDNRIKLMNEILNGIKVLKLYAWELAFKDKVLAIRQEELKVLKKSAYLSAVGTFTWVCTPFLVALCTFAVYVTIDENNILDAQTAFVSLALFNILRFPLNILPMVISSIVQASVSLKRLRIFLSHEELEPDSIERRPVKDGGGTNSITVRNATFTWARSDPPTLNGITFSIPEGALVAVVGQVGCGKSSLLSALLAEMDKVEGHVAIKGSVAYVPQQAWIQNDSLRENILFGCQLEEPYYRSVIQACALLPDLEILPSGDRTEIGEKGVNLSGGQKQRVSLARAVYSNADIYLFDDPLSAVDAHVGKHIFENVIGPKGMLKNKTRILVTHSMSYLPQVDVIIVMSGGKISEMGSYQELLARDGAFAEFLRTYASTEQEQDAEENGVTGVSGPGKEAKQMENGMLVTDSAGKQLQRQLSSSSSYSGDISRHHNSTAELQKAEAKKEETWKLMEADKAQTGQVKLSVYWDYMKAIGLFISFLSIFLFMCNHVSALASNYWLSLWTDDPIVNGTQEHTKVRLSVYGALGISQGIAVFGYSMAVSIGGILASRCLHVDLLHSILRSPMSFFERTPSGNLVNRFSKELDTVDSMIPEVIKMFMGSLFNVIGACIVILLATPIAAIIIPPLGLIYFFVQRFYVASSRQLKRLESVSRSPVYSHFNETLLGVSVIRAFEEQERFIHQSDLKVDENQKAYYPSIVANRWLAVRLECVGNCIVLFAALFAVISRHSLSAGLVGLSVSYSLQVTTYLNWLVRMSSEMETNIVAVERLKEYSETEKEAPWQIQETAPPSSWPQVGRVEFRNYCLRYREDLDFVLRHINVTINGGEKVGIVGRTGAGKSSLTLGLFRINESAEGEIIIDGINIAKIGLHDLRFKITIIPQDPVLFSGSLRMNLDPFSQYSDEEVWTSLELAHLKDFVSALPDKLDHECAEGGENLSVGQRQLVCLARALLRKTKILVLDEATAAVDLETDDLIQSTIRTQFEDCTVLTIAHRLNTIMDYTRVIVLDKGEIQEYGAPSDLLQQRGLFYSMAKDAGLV

Structure (SMILES) | EC50 [1] [µM] | EC50 [2] [µM] | EC50 [3] [µM] | efflux ratio at 2 h, 100 µM [4] | Activity [5] [%] | Activity [6] [%] | Activity (HT-29) [%]
COc1cc2c(cc1OC)CN(CCc1ccc(-c3nnc(-c4cc(OC)c(OC)c(OC)c4)o3)cc1)CC2 | > 100 | 0.071 | – | – | – | – | –
COc1cc2c(cc1OC)CN(CCc1ccc(NC(=O)c3cccc4c(=O)c5cccc(OC)c5[nH]c34)cc1)CC2 | > 100 | – | – | – | – | – | –
COc1cc2c(cc1OC)CN(CCc1ccc(-c3nnc(-c4ccccc4OC)o3)cc1)CC2 | > 100 | 0.019 | > 100 | 6.3 | 64.3 | ~10 | ~10
COc1cc2c(cc1OC)CN(CCc1ccc(-n3nnnc3/C=C/c3cc(OC)c(OC)c(OC)c3)cc1)CC2 | > 100 | 5.27 | – | – | – | – | –
COc1cc2c(cc1OC)CN(CCc1ccc(-c3nnc(/C=C/c4cc(OC)c(OC)c(OC)c4)o3)cc1)CC2 | > 100 | – | – | – | – | – | –
COc1cc2c(cc1OC)CN(CCc1ccc(NC(=O)c3cc(OC)c(OC)cc3NC(=O)c3cnc4ccccc4c3)cc1)CC2 | – | – | – | 22 | – | – | –
COc1cc2c(cc1OC)CN(CCc1ccc(-c3nnc(-c4ccc(OC)c(OC)c4OC)o3)cc1)CC2 | > 100 | 0.44 | > 100 | 6.5 | – | ~10 | ~10
COc1cc2c(cc1OC)CN(CCc1ccc(-n3nnc(-c4cccc(OC)c4OC)n3)cc1)CC2 | > 100 | 0.14 | – | – | – | – | –
COc1cc2c(cc1OC)CN(CCc1ccc(-c3nnc(-c4c(OC)cccc4OC)o3)cc1)CC2 | > 100 | – | > 100 | – | – | – | –
COc1cc2c(cc1OC)CN(CCc1ccc(-n3nnc(-c4c(OC)cccc4OC)n3)cc1)CC2 | > 100 | – | – | – | – | – | –
COc1cc2c(cc1OC)CN(CCc1ccc(-c3nnc(-c4cccc(OC)c4OC)o3)cc1)CC2 | > 100 | 0.4 | > 100 | 6.8 | – | ~10 | ~10
COc1cc2c(cc1OC)CN(CCc1ccc(-n3nnnc3-c3cc(OC)c(OC)c(OC)c3)cc1)CC2 | 4.33 | 0.63 | – | – | – | – | –
COc1cc2c(cc1OC)CN(CCc1ccc(-n3nnc(/C=C/c4cc(OC)c(OC)c(OC)c4)n3)cc1)CC2 | > 100 | 0.012 | 53.6 | 5.4 | – | ~10 | ~10
COc1cc2c(cc1OC)CN(CCc1ccc(-n3nnc(-c4cc(OC)c(OC)c(OC)c4)n3)cc1)CC2 | > 100 | 0.26 | – | – | – | – | –
COc1cc2c(cc1OC)CN(CCc1ccc(-n3nnc(-c4ccc(OC)c(OC)c4OC)n3)cc1)CC2 | > 100 | 0.55 | – | – | – | – | –
COc1cc2c(cc1OC)CN(CCc1ccc(-c3nnc(-c4c(OC)c(OC)cc5ccccc45)o3)cc1)CC2 | > 100 | 0.046 | > 100 | 9.7 | – | ~10 | ~10

Second part, led by results:

EC50 [1] [µM] | EC50 [2] [µM] | EC50 [3] [µM] | efflux ratio at 2 h, 100 µM [4] | Structure (SMILES) | Activity [5] [%] | Activity [6] [%] | Activity (HT-29) [%]
> 100 | 0.95 | – | – | COc1cc2c(cc1OC)CN(CCc1ccc(-n3nnnc3-c3ccccc3OC)cc1)CC2 | – | – | –
> 100 | 0.082 | – | – | COc1cc2c(cc1OC)CN(CCc1ccc(-n3nnc(-c4ccccc4OC)n3)cc1)CC2 | – | – | –
> 100 | – | > 100 | – | COc1cc2c(cc1OC)CN(CCc1ccc(-c3nnc(-c4c(OC)ccc5ccccc45)o3)cc1)CC2 | – | – | –
> 100 | 1.06 | > 100 | 3.3 | COc1cc2c(cc1OC)CN(CCc1ccc(-n3nnnc3-c3c(OC)c(OC)cc4ccccc34)cc1)CC2 | – | – | –
> 100 | 0.09 | > 100 | 4.5 | COc1cc2c(cc1OC)CN(CCc1ccc(-n3nnc(-c4c(OC)ccc5ccccc45)n3)cc1)CC2 | – | ~10 | ~10
7.49 | 0.75 | – | – | COc1cc2c(cc1OC)CN(CCc1ccc(-n3nnnc3-c3ccc(OC)c(OC)c3OC)cc1)CC2 | – | – | –
> 100 | 0.26 | – | – | COc1cc2c(cc1OC)CN(CCc1ccc(-n3nnc(-c4c(OC)c(OC)cc5ccccc45)n3)cc1)CC2 | – | – | –
> 100 | 0.75 | – | – | COc1cc2c(cc1OC)CN(CCc1ccc(-n3nnnc3-c3c(OC)ccc4ccccc34)cc1)CC2 | – | – | –
